Screening results: PubChem, The Scripps Research Institute Molecular Screening Center
This is a sample that favours compounds with a hit; in the whole collection about 2.4% have one here.
S1P4 agonist: human S1P4 receptor agonism; S1P4-expressing cell line, agonist reporter assay; activation, % at 4.98 µM; 220,000 compounds, 0.35% hits; AID 1509; in the data active = activation above about 11%;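 also: 0% = DMSO vehicle and 100% = reference agonist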
NPY1 pot ag: potentiates or activates human NPY-Y1 receptor; P25929; NPY-Y1 expressing cells, potentiator/agonist activation; activation, % at 3.6 µM; 220,000 compounds, 0.37% hits; in the data active = activation above about 33%, passing the limit was not always enough;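 also: cells stimulated with NPY at EC10 then isoproterenol at EC100; 0% = low agonist plus stimulus and 100% = saturating agonist plus stimulus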
Target sequence (P25929 whole entry, looked up): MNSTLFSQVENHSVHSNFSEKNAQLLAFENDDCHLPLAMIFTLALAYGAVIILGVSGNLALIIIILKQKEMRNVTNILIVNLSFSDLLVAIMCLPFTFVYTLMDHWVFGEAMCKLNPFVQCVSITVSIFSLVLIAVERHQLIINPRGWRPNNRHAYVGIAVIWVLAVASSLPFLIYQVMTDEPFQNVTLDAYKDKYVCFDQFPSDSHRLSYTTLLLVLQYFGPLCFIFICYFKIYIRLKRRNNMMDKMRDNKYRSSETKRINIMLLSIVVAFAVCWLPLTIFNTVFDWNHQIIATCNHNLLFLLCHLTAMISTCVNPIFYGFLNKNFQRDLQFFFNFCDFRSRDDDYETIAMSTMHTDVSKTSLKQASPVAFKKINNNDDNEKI
NPY Y1 blocker: NPY-Y1 (human) receptor antagonism; P25929; HEK293-CNG Y1 cells, membrane potential fluorescence; NPY at EC95, then isoproterenol; inhibition, % at 3.6 µM; 200,000 compounds, 1% hits; AID 1040;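 active = inhibition above the campaign mean inhibition of all tested compounds plus 3 SD, cut at about 20% in these data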;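 also: 0% = DMSO wells given NPY plus isoproterenol and 100% = isoproterenol alone without NPY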
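Material: Y1- and CNG-channel-expressing HEK293 cells / Probe or stimulus: NPY 25 nM then isoproterenol 1 µM plus Ro 20-1724 25 µM / Doses: 3.6 µM single dose, DMSO 0.4% / Schedule: compound incubation 1 h at room temperature, readout 45 min post-stimulation / Signal: membrane potential fluorescence / Benchmarks: isoproterenol-only wells as full block versus NPY-plus-isoproterenol wells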
NPY-Y2 antag: antagonists of human neuropeptide Y receptor Y2 | P49146 | NPY-Y2 expressing cells, antagonist mode | inhibition, % at 2.7 µM | 140,000 compounds, 0.99% hits; in the data active = inhibition above about 17%;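 also: 0% = vehicle with agonist challenge and 100% = reference antagonist with challenge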
NPY-Y2 PAM-ag: human NPY-Y2 potentiation or agonism, primary screen. P49146. cells expressing NPY-Y2, potentiator/agonist read-out. activation, % at 3.6 µM. 220,000 compounds, 0.45% hits. AID 1359; in the data active = activation above about 27%;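 also: cells stimulated with NPY near EC25 plus isoproterenol at EC100; 0% = vehicle plus submaximal agonist and 100% = vehicle plus saturating agonist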
S1P4 antag: blocks the human S1P4 receptor; O95977; S1P4-expressing cells, antagonist mode, reporter read-out; inhibition, % at 4.98 µM; 220,000 compounds, 0.26% hits; in the data active = inhibition above about 29%;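 also: 0% = wells stimulated with agonist and 100% = vehicle wells without agonist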
Active calls of the source: *; . = no result given.

SMILES	S1P4 agonist	NPY1 pot ag	NPY Y1 blocker	NPY-Y2 antag	NPY-Y2 PAM-ag	S1P4 antag
Cc1cc(NC(=O)c2ccc(Cl)cc2)c(C)cc1O	-0.6	-19.4	-0.7	.	-1.6	7.3
Cc1c(Cl)c([N+](=O)[O-])nn1Cc1ccc(C(=O)Nc2ccc(Cl)cn2)o1	0.1	-15.7	-4.2	3.7	-2.3	-16.5
COC(=O)c1ccc(OC(=O)c2ccccc2F)cc1	-0.2	3.8	-0.4	4.2	-0.1	-12.8
Cc1cccc(-c2nc(=S)c3c(n2Cc2ccco2)CCCC3)c1	-3.4	1.0	24.9*	21.9*	-1.4	-6.6
COc1cccc(OCC(O)CN2CCOCC2)c1 (centres undefined)	2.2	59.8*	-6.1	1.9	44.8*	-10.3
Nc1nc(Cl)nc2c1ncn2[C@@H]1O[C@H](CO)[C@@H](O)[C@H]1O	0.6	-77.6	85.1*	101.8*	-21.5	-9.2
COc1ccc2c(c1)CCc1c-2n[nH]c1C(=O)O	-1.4	32.2	-4.7	-3.0	39.8*	-18.7
O=C1C(=O)N(CCN2CCOCC2)C(c2cccnc2)/C1=C(/O)c1ccc(Cl)cc1 (centres undefined)	2.0	-5.4	-3.2	.	-10.1	-11.3
Cc1ccc(C(=O)O/N=C2\CCSc3ccc(C)cc32)cc1	0.5	-8.5	23.0*	20.8*	-11.6	-31.3
Cc1c[nH]c2cccc(OCC(O)CNC(C)(C)C)c12 (centres undefined)	-0.8	108.8*	-18.3	0.4	104.0*	-9.4
N#Cc1c(NC(=O)C2CC(c3ccccc3Cl)=NO2)sc2c1CCC2 (centres undefined)	-1.3	-34.3	8.1	15.3	-25.8	-1.6
O=C(O)C1CCN(c2ccccc2[N+](=O)[O-])CC1	0.1	-29.9	-2.8	.	-6.5	-11.6
O=C1c2ccccc2C(=O)N1CCCCN(C(=O)c1ccc([N+](=O)[O-])cc1)c1ccc(Cl)cc1	-2.1	67.0*	17.4	11.9	95.4*	6.8
Cc1ccccc1NC(=O)c1ccc(CN(c2ccccc2)S(=O)(=O)c2ccccc2)cc1	0.6	-9.4	4.3	7.5	1.5	-0.5
Cc1ccc(NC(=O)c2ccc(=O)[nH]c2)cc1S(=O)(=O)N1CCCCC1	1.0	21.4	.	.	-14.5	-13.3
Cc1ccc(C2CC(C(F)(F)F)n3nc(C(=O)NCc4c(C)nn(C)c4C)c(Cl)c3N2)cc1 (centres undefined)	-0.8	48.2*	-17.9	3.3	39.3*	-3.2
O=c1[nH]cnc2sc3c(c12)CCC3	0.9	9.4	.	.	3.5	-20.3
CCCC12CN3CC(CCC)(CN(C1)C3c1ccco1)C2=O (centres undefined)	-0.2	8.5	.	.	-10.8	-5.0
O=C(O)c1ccc(C(=O)c2ccc3c(c2)C(=O)N(CC2CCCO2)C3=O)cc1 (centres undefined)	1.9	3.8	-1.9	.	0.3	-3.1
CC1(C)C([N+](=O)[O-])C(c2ccc(O)cc2)NC(c2ccc(O)cc2)C1[N+](=O)[O-] (centres undefined)	0.8	40.1*	3.8	0.7	35.0*	-3.4
O=C(O)CCCCCCCCCCP(=O)(c1ccccc1)c1ccccc1	0.4	10.6	.	.	0.4	-5.5
COc1cc(Cl)c(C)cc1NC(=O)c1cccc(OC)c1OC	0.6	-30.7	11.1	.	-20.5	2.3
O=C(c1ccc(S(=O)(=O)N2CCCC2)cc1)N1CCC(CN2C(=O)c3cccc4cccc(c34)C2=O)CC1	-0.1	18.0	.	.	-35.5	7.2
O=C(CNC(=O)c1ccccc1Cl)OC1CCOC1=O (centres undefined)	-0.3	-13.2	5.1	.	5.8	4.2
O=C(c1ccco1)N1CCN(S(=O)(=O)Cc2ccccc2Cl)CC1	1.9	-15.2	-1.0	.	2.1	-10.7
SMILES	S1P4 agonist	NPY1 pot ag	NPY Y1 blocker	NPY-Y2 antag	NPY-Y2 PAM-ag	S1P4 antag
CC1c2nc3ccccc3n2C(CC(=O)NC2CC2)C(=O)N1Cc1ccccc1 (centres undefined)	2.8	12.8	-6.2	.	2.6	1.5
O=S(=O)(N1CCCCC1)n1c(Cc2ccccc2)nc2ccccc21	-0.4	15.3	2.1	2.4	21.5	-1.9
N#CCSc1nc2ccccc2c(=O)n1C1CCCCC1	-0.1	1.1	21.1*	.	-2.8	-4.6
CC(C)(C)NCC(O)COc1ccccc1C(C)(C)C (centres undefined)	-0.5	107.6*	-12.2	4.4	99.2*	-13.5
NC(=O)c1ccc(NC(=O)COC(=O)c2ccccc2Nc2ccccc2)cc1	-0.5	3.4	4.6	.	11.3	0.5
Cc1ccccc1N(CC(=O)Nc1ccccc1C(=O)NCc1ccco1)S(=O)(=O)c1ccccc1	0.8	6.7	6.2	2.2	9.0	-4.7
Fc1cccc(NC(=S)N2CCCCC2)c1	0.6	104.1*	-2.6	0.9	-4.5	0.9
Cc1c(Cl)cccc1NC(=S)N1CCN(Cc2ccc3c(c2)OCO3)CC1	1.1	53.2*	15.2	2.2	33.4*	-5.2
CS(=O)c1nc(-c2ccc(Br)cc2)cc(-c2ccccc2)c1C#N (centres undefined)	2.6	101.2*	-9.2	1.8	66.0*	26.3
CCCC1C2C(=O)N(c3cccc(C)c3)C(=O)C2ON1c1ccccc1 (centres undefined)	1.3	17.5	.	.	2.2	-19.8
Cn1c(NCc2cccc(Br)c2)nc2ccccc21	-3.7	-23.5	-0.8	0.5	8.6	-6.8
COc1cc2c(cc1OC)C1(C)N(CC2)C(C(C)=O)=NN1c1ccc(Cl)cc1 (centres undefined)	0.0	-1.4	.	.	-4.8	17.3
COCCNC(=O)CCCn1c(=O)c2cc(OC)c(OC)cc2n(CC(=O)Nc2ccccc2OC)c1=O	0.8	-5.0	21.3*	.	-5.7	13.9
Cc1ccc(-c2noc(CSc3nnc(Cc4ccccc4)n3-c3ccc(Cl)cc3)n2)cc1	-2.6	-37.1	21.0*	24.7*	-35.0	0.7
CCN(C(=O)COc1cc(=O)n(CC)c2ccccc12)c1cc(Cl)ccc1OC	-0.9	-15.2	23.4*	17.2*	-25.2	-20.2
CC(C)CCN1CCN(C2CCN(c3ccccc3)CC2)CC1CCO (centres undefined)	-0.5	3.8	3.5	.	8.0	6.3
COc1ccc(OC)c(NC(=O)C(=O)NCCC2=CCCCC2)c1	0.6	-41.3	9.1	5.3	-10.4	-1.8
O=C(CSc1nnc(-c2ccc(Cl)cc2)n1Cc1ccco1)NCc1ccc2c(c1)OCO2	-0.6	-24.1	41.9*	40.9*	-17.6	-3.5
COCCCNC(=S)NNC(=O)c1csc(C)n1	2.2	-18.1	.	.	-7.0	3.5
CC1CCC(NC(=O)c2ccc(NC(=O)c3ccc(=O)[nH]c3)cc2)CC1 (centres undefined)	3.9	-6.0	-1.0	1.8	14.7	-1.2
COc1ccc(/C=N/NC(=O)C(Cc2c[nH]c3ccccc23)NC(=O)OCC(C)C)cc1[N+](=O)[O-] (centres undefined)	-0.9	-66.0	35.2*	33.4*	-26.5	-10.8
CCN(C(=O)COc1cc(=O)n(CC)c2ccccc12)c1cccc(Cl)c1	0.0	7.7	-6.3	2.0	-6.3	-18.8
O=C(CSc1nnc(Cc2cccs2)n1Cc1ccco1)Nc1ccc(Cl)cc1Cl	1.0	-19.7	30.9*	23.2*	-6.2	8.4
COc1ccc(N(C(C)=O)c2nc(C)cc(C)c2C#N)c(OC)c1	-2.6	14.0	5.3	.	-3.0	-8.0
CCC(Sc1nc2ccccc2o1)C(=O)O (centres undefined)	0.4	-12.6	20.7*	.	-37.7	-16.5
